IMP-1 inhibitor: IMP-1 metallo-beta-lactamase inhibitors, primary screen, biochemical, epi-absorbance readout, Pseudomonas aeruginosa enzyme. metallo-beta-lactamase IMP-1 (Pseudomonas aeruginosa). 0.45% of 290,000 active. AID 1556, 2009. purified IMP-1, nitrocefin hydrolysis, epi-absorbance fluorescence. inhibition, % at 5.6 µM;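 active means inhibition above the mean plus 3 SD of all compounds in the same screening run, cut at about 4.5% in these data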
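system = purified recombinant IMP-1 beta-lactamase | amount = 0.2 nM IMP-1, as dispensed | medium = HEPES buffer pH 7.1 with ZnSO4 and Brij 35 | times = 25 °C, 15 min preincubation, 25 min reaction | detection = plate fluorescence quenching by hydrolysis product, ex 480/em 530 nm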
VIM-2 inh: VIM-2 metallo-beta-lactamase inhibitors, primary screen, biochemical, epi-absorbance readout, Pseudomonas aeruginosa enzyme | purified VIM-2, nitrocefin hydrolysis, epi-absorbance fluorescence | inhibition, % at 5.6 µM | AID 1527, 2009 | 0.89% of 290,000 active;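 active means inhibition above the mean of all tested compounds plus 3 SD, cutoff set per screening run, cut at about 7.5% in these data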;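 further: red hydrolysis product quenches plate fluorescence so inhibitors raise well fluorescence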
m5-HT2A agonist: mouse Htr2a agonists via beta-arrestin recruitment, primary screen, cell-based, luminescence. activation, % at 7.6 µM. AID 624169, 2012. 5-hydroxytryptamine receptor 2A (Mus musculus), P35363. 0.66% of 360,000 active. CHO-K1 mHTR2A beta-arrestin complementation; percent of 30 µM serotonin response;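 active means activation above a run cutoff, the mean activation of all tested compounds plus 3 SD, cut at about 14% in these data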
dFosB act-1: activators of delta FosB homodimer, primary screen, biochemical, fluorescence polarization, TAMRA-CDK5 oligo, single point; purified delta FosB; percent of positive-control signal above neutral wells; 0.99% of 340,000 active; Protein FosB (Mus musculus), P13346; activation, % at 25 µM;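 active means mean activation above about 17%, with every replicate also reaching it, limit read from the data, passing the limit was not always enough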
Target sequence (P13346 whole entry, looked up): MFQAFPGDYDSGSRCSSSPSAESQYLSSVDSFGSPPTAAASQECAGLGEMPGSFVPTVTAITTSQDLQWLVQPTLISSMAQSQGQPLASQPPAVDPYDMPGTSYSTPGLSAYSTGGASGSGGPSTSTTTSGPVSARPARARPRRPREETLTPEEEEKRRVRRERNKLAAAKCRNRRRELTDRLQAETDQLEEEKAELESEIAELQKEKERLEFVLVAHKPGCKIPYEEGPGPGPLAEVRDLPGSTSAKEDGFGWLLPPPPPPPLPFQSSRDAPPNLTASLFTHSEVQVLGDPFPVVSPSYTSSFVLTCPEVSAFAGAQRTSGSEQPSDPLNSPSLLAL
VIM-2 inh confirm: P. aeruginosa VIM-2 enzyme inhibition – biochemical, epi-absorbance, HTS, confirmation | purified VIM-2 enzyme, nitrocefin absorbance | AID 1860, 2009 | 73% of 200 active | inhibition, % at 5.6 µM | shares compounds with IMP-1 inhibitor; in the data active means inhibition above about 8%
TEM-1 inh 2: Serine beta-lactamase TEM-1 inhibition, biochemical epi-absorbance counter-screen for IMP-1/VIM-2 inhibitor program; 50% of 200 active; inhibition, % at 5.6 µM; TEM-1 beta-lactamase, nitrocefin absorbance inhibition; AID 2184, 2009; shares compounds with IMP-1 inhibitor; in the data active means inhibition above about 0.66%
Target sequence (P62593 whole entry, looked up): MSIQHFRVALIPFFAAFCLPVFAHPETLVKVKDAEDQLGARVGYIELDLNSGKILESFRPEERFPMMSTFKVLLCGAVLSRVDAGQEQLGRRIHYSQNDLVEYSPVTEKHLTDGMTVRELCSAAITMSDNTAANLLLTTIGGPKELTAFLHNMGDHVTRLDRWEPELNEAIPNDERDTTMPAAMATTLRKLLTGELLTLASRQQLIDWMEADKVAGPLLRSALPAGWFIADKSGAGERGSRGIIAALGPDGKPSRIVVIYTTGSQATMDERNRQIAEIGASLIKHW
IMP-1 confirm: IMP-1 metallo-beta-lactamase inhibitors, confirmation, biochemical, epi-absorbance, hits shared with VIM-2 screen; shares compounds with IMP-1 inhibitor; inhibition, % at 5.6 µM; purified IMP-1 enzyme, absorbance substrate hydrolysis; 60% of 200 active; in the data active means inhibition above about 4.9%
dFosB act-2: activators of mouse delta FosB DNA binding, confirmation, biochemical, fluorescence polarization, TAMRA-CDK5 oligo, cherry-picked samples; shares compounds with dFosB act-1; purified delta FosB; normalised: neutral wells 0, positive control 100; activation, % at 24.9 µM; 2,400 tested, under 10 active; AID 588690, 2011;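 active means highest replicate activation at or above 34% and every replicate reaching that threshold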;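 further: higher polarization means more probe DNA bound by delta FosB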
MOR ag counter: OPRM1 agonists via beta-arrestin recruitment, confirmation, counter-screen for mouse HTR2A agonist project, cell-based, luminescence, single concentration | 5.3% of 2,300 active | activation, % at 9.3 µM | U2OS OPRM1 beta-arrestin PathHunter; DMSO 0%, DAMGO 9.3 µM 100% | shares compounds with m5-HT2A agonist;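 active means mean activation above the mean of DMSO-only wells plus 3 SD, cut at about 0.5% in these data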
m5-HT2A ag conf: mouse HTR2A agonists, beta-arrestin recruitment, confirmation, cell-based, luminescence, CHO-K1 PathHunter, triplicate; shares compounds with m5-HT2A agonist; DMSO 0%, 30 µM serotonin 100%; activation, % at 7.6 µM; 19% of 2,300 active; AID 624381, 2012;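 active means mean activation across triplicates above the hit threshold derived in the original primary screen, cut at about 15% in these data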
A number is an active result; – = inactive; · = no result shown. A selection: hits, their analogues and other compounds. The true share with any hit is near 2.5%.

SMILES	IMP-1 inhibitor	VIM-2 inh	m5-HT2A agonist	dFosB act-1	MOR ag counter	m5-HT2A ag conf	others
Cc1cccc(C)c1-n1nnnc1C(C1CC1)N1CCC2(CC1)C(=O)NCN2c1ccccc1 (stereo not drawn)	·	·	–	·	·	·
COc1cc2c(cc1O)[C@@H]1Cc3ccc(OC)c(O)c3CN1CC2	·	·	–	–	·	·
O=C(C(Cc1ccccc1)NS(=O)(=O)c1ccc(F)cc1)N1CCC2(CC1)OCCO2 (stereo not drawn)	–	–	16.9	–	–	–
COc1ccccc1CNCCc1cccc(Cl)c1	·	·	43.1	·	–	20.6
Cc1cc(C(=O)OC(C)C(=O)Nc2ccccc2)c(C)n1C1CC1 (stereo not drawn)	·	·	–	·	·	·
C[C@]12CCC3C(CC[C@H]4C[C@H](O)CC[C@]34C)C1C[C@@H](O)[C@H]2O (stereo partly drawn)	·	·	–	·	·	·
CNCC(=O)c1ccc(O)c(O)c1	·	·	30.6	·	–	89.7
COc1ccccc1CNCCc1ccc(F)cc1	–	–	31.6	–	–	–
O=[N+]([O-])c1ccc(N2CCCNCC2)c2ncccc12	–	–	37.6	–	–	21.7
Cc1cccc(C)c1OP(N)(=O)Oc1c(C)cccc1C	–	–	17.8	–	–	–
Nc1ccc2ccc3cccc[n+]3c2c1	26.1	25.5	–	32.1	·	·	VIM-2 inh confirm=35.1;TEM-1 inh 2=39.8;IMP-1 confirm=23.8
FC(F)(F)Oc1ccc(NC2=NCCCS2)cc1	–	–	14.6	–	–	–
Clc1ccccc1CNCCc1c[nH]c2ccccc12	·	·	22.8	·	1.1	50.9
CCCN(CCC)C(=O)Cc1c(-c2ccc(Cl)cc2)nc2c(Cl)cc(Cl)cn12	·	·	15.3	–	–	–
c1ccc2oc(-c3ccc4c(c3)CNCc3cnnn3-4)cc2c1	·	·	–	·	·	·
COc1cc(OC)c(OC)cc1CNCCc1ccc(F)cc1	–	–	–	–	·	·
COc1ccc(CCNCc2ccccc2F)cc1OC	–	–	17.5	–	–	–
O=c1[nH]c2ccccc2n1C1CCN(C(c2ccccc2)c2nnnn2-c2ccc3c(c2)OCCO3)CC1 (stereo not drawn)	·	·	–	·	·	·
CCC1C2Cc3ccc(O)cc3C1(CC)CCN2C (stereo not drawn)	·	·	–	–	·	·
NCCNc1ccc([N+](=O)[O-])c2cccnc12	–	–	22.4	16.5	–	–	dFosB act-2=–
CCc1ccc(CNCCc2c[nH]c3ccccc23)cc1	–	–	16.1	–	–	–
Cc1cccc(CNCCc2c[nH]c3ccccc23)c1	–	–	33.4	–	–	15.1
c1ccc(CNCCc2c[nH]c3ccccc23)cc1	–	–	40.5	–	–	20.2
COc1cc(CNCCc2c[nH]c3ccccc23)cc(OC)c1	–	–	–	–	·	·
CCCN(CCC)[C@@H]1CCc2cccc(O)c2C1	·	·	58.2	–	0.8	125.6
SMILES	IMP-1 inhibitor	VIM-2 inh	m5-HT2A agonist	dFosB act-1	MOR ag counter	m5-HT2A ag conf	others
O=C1NC(=O)C(Cc2ccccc2)(Cc2ccccc2)C(=O)N1	·	·	–	–	·	·
O=c1[nH]c2ccccc2n1C1CCN(C(c2ccccc2OC(F)(F)F)c2nnnn2-c2ccc3c(c2)OCCO3)CC1 (stereo not drawn)	·	·	15.5	·	·	–
COc1cc(/C=C2/C(=O)NC(=O)N(c3ccc(C)cc3)C2=O)cc(OC)c1OC	–	–	–	–	·	·
c1ccc(CN2Cc3ccccc3-n3nncc3C2)cc1	·	·	–	·	·	·
O=[N+]([O-])c1ccccc1CNCCc1c[nH]c2ccccc12	–	–	–	–	·	·
CN1CCc2cc(O)cc3c2[C@H]1Cc1ccc(O)c(O)c1-3	·	·	56.5	–	–	151.6
CCOc1ccccc1CNCCc1ccc2c(c1)OCO2	–	–	52.7	–	–	25.1
O=[N+]([O-])c1ccc(N2CCCCCC2)c2nonc12	14.9	13.0	–	–	·	·	VIM-2 inh confirm=18.8;TEM-1 inh 2=22.5;IMP-1 confirm=15.9
CCCN1CCc2cc(O)cc3c2[C@H]1Cc1ccc(O)c(O)c1-3	·	·	48.5	–	–	171.0
COc1ccc(C(c2nnnn2-c2c(C)cccc2C)N2CCC3(CC2)C(=O)NCN3c2ccccc2)cc1 (stereo not drawn)	·	·	–	·	·	·
COc1ccc(-c2ccc3n2Cc2cnnn2-c2ccccc2-3)cc1	·	·	–	–	·	·
O=c1[nH]c2ccccc2n1C1CCN(C(c2cccs2)c2nnnn2-c2ccc3c(c2)OCCO3)CC1 (stereo not drawn)	·	·	14.5	·	·	17.1
Fc1cccc(CNCCc2c[nH]c3ccccc23)c1	–	–	35.1	–	–	38.8
c1ccc2c(CCNCc3ccc4c(c3)OCO4)c[nH]c2c1	–	–	29.7	–	–	38.1
c1coc(CN2Cc3ccccc3-n3nncc3C2)c1	·	·	17.7	·	–	–
COC(=O)[C@@H]1N=C(c2ccc(OC)cc2)O[C@]12C(=O)N(C)c1ccc(Cl)cc12	·	·	–	·	·	·
COc1cc(/C=C2\C(=O)NC(=O)N(c3ccccc3)C2=O)cc(OC)c1OC	–	–	15.1	–	–	–
COc1ccc(N2C(=O)/C(=C/c3ccc(C)o3)C(=O)NC2=S)c(OC)c1	–	–	22.9	–	–	–
C[C@]1(O)CCC2C3CC[C@H]4C[C@@H](OC(=O)[C@@H](N)CCCCN)CC[C@]4(C)C3CC[C@@]21C (stereo partly drawn)	·	·	–	·	·	·
O=[N+]([O-])c1[nH]cnc1Br	·	·	–	–	·	·
CC1C(=O)CC2(C(C)C)CC12 (stereo not drawn)	·	·	–	·	·	·
c1ccc2c(c1)CN(Cc1ccc3c(c1)OCO3)Cc1cnnn1-2	·	·	–	·	·	·
S=C(NCCc1ccccc1)N1Cc2cc(N3CCCCC3)ccc2-n2nncc2C1	·	·	–	·	·	·

Screening results: PubChem BioAssay, several laboratories
